The source of these data is ChEMBL document CHEMBL1134091, “Aromatic inhibitors of dehydroquinate synthase: synthesis, evaluation and implications for gallic acid biosynthesis” (Bioorg Med Chem Lett, 2001).

Data set [1] concerns the target T1, 3-dehydroquinate synthase (Escherichia coli K-12, UniProt P07639).
T1 sequence (P07639 whole entry): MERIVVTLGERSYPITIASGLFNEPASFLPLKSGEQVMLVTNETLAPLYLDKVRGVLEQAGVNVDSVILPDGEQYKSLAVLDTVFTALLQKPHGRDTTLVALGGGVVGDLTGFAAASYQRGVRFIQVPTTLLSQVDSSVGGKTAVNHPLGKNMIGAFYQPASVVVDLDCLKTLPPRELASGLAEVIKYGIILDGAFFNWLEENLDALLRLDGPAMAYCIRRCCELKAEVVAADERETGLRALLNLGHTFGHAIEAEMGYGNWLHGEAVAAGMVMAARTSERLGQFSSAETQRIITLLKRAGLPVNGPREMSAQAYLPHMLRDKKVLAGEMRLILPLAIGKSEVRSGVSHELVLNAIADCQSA
Nature of the data set: Inhibition constant for binding to Co2+ form of 3-dehydroquinate synthase (DHQ) purified from Escherichia coli. Summed up: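 E. coli DHQ synthase, Co2+ form, purified with […] in all buffers from lysis onward. Assayed at rt in 50 mM MOPS pH 7.5 with […], 10 mM NAD+, 1 unit dehydroquinase, varied DAHP and inhibitor; 0.024 units enzyme added last. A234 increase followed. Ki from Dixon plots, or as half the I50 x-intercept at DAHP = Km ([…]).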

In data set [2] the target is T1, 3-dehydroquinate synthase. Nature of the data set: Inhibition constant for binding to Zn2+ form of 3-dehydroquinate synthase (DHQ) purified from Escherichia coli. In outline:
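E. coli DHQ synthase, Zn2+ form, purified with 75 mM ZnSO4 replacing CoCl2 in all buffers. Assayed at rt in 50 mM MOPS pH 7.5 with […] mM NAD+, 1 unit dehydroquinase, varied DAHP and inhibitor; 0.024 units enzyme added last. A234 increase followed. Ki from Dixon plots, or as half the I50 x-intercept at DAHP = Km ([…]).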

Substrate in data set [3]: Oc1ccccc1O
Nature of the data set: Kinetics expressed as Michaelis-Menten constant against Zn2+ form of 3-dehydroquinate synthase purified from Escherichia coli. In outline:
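Zn2+-form enzyme from E. coli, purified with ZnSO4 replacing CoCl2 in every buffer from cell lysis onward. Coupled assay in 50 mM MOPS pH 7.5 with ZnSO4, NAD+, dehydroquinase (1 unit) and varying DAHP substrate. Equilibrated at rt, then started with 0.024 units synthase. Absorbance increase at 234 nm monitored. Initial rates from linear least-squares fits.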

Substrate in data set [4]: Oc1ccccc1O
Nature of the data set: Kinetics expressed as Michaelis-Menten constant against Co2+ form of 3-dehydroquinate synthase purified from Escherichia coli. Summed up: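 Co2+-form enzyme from E. coli, with CoCl2 in all buffers from lysis through purification. Coupled assay in 50 mM MOPS pH 7.5 with CoCl2, NAD+, dehydroquinase (1 unit) and varying DAHP substrate. Equilibrated at rt, then started with 0.024 units synthase. Absorbance rise at 234 nm followed over time. Initial rates taken from linear least-squares fits of progress curves.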

As a reminder, the Ki is the equilibrium dissociation constant of an inhibitor or competing ligand from its target. Read a high Ki as weaker binding. For the molecule `Oc1ccccc1O` [CATECHOL], the Ki in data set [1] came to 880 µM; in data set [2], 630 µM.

Consider `O=P(O)(O)CCc1cccc(O)c1O`, for which the inhibition constant (Ki) was 200 µM in data set [1] and 90 µM in data set [2].

For `O=C(O)c1ccc(O)c(O)c1` [PROTOCATECHUIC ACID], the results for the Ki in data set [1] and in data set [2] were 44 µM and 65 µM, respectively.

Turning to `O=C(O)c1cc(O)c(O)c(CCP(=O)(O)O)c1`, the values for the inhibitory constant (Ki) in data set [1] and in data set [2] were 5 µM and 1.7 µM, respectively.

Regarding `O=C(O)c1cc(O)c(O)c(CP(=O)(O)O)c1`, the Ki in data set [1] stood at 21 µM; in data set [2], 0.35 µM.

B1: 3-dehydroquinate synthase (Escherichia coli K-12), P07639 (protein)
chain: MERIVVTLGERSYPITIASGLFNEPASFLPLKSGEQVMLVTNETLAPLYLDKVRGVLEQAGVNVDSVILPDGEQYKSLAVLDTVFTALLQKPHGRDTTLVALGGGVVGDLTGFAAASYQRGVRFIQVPTTLLSQVDSSVGGKTAVNHPLGKNMIGAFYQPASVVVDLDCLKTLPPRELASGLAEVIKYGIILDGAFFNWLEENLDALLRLDGPAMAYCIRRCCELKAEVVAADERETGLRALLNLGHTFGHAIEAEMGYGNWLHGEAVAAGMVMAARTSERLGQFSSAETQRIITLLKRAGLPVNGPREMSAQAYLPHMLRDKKVLAGEMRLILPLAIGKSEVRSGVSHELVLNAIADCQSA
A word on the Km: it is the substrate concentration at which the rate is half of its maximum. Regarding B1, the Michaelis constant (Km) in data set [3] was determined as 16 µM; in data set [4], 18 µM.
